This note sets out measurements from ChEMBL document CHEMBL1649293, “Susceptibilities of human cytomegalovirus clinical isolates and other herpesviruses to new acetylated, tetrahalogenated benzimidazole D-ribonucleosides” (Antimicrob Agents Chemother, 2009).

Activity calls are given as the source filed them. The rule behind the calls is not given here.

Data set [1] deals with Human betaherpesvirus 5. In words: Antiviral activity against ganciclovir-sensitive HCMV infected in HFF assessed as formation of viral capsid type A at 10 uM measured after 72 hrs postinfection by electron microscopy. In kind it is functional. Summed up:
(§1)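 HFF (1 × 10^6) infected with GCV-sensitive or GCV-resistant clinical isolates at MOI 1, with or without 10 μM compound. Cells fixed 72 h p.i., embedded, thin-sectioned, and examined by transmission EM at 120 kV. Nuclear A, B and C capsids counted.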

The nature of data set [2]: Cytotoxicity against mouse NIH/3T3 cells after 8 days by XTT assay. It is filed as cell-based, NIH3T3. Summed up: (§2)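 XTT cell-proliferation read-out after 8 days of exposure at 37°C to varied drug concentrations. Absorbance was read at 492 nm against 650 nm reference, 4 h after adding XTT labeling mixture. CC50 was determined.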
(Formazan colour is commonly taken as a measure of viable cells.)

A short description of data set [3]: Cytotoxicity against rat Rat2 cells after 8 days by XTT assay. It is filed as cell-based. Summed up: as §2
Data set [4] can be described thus: Selectivity index, ratio of CC50 for HFF to EC50 for ganciclovir-resistant HCMV infected in HFF. The method, boiled down:
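CC50 in HFF (5 × 10^4/well) after 8 days at 37°C with drug dilutions, read by XTT (4 h, A492 with 650 nm reference). EC50 from 8-day plaque reduction in HFF infected with GCV-resistant clinical isolate at MOI 0.01 under methyl cellulose, duplicates, crystal violet staining.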

Data set [5] deals with Human betaherpesvirus 5. In words: Antiviral activity against ganciclovir-sensitive HCMV infected in HFF assessed as reduction in viral plaque formation after 8 days by microscopy. In kind it is functional, organism-based. Conditions: Human betaherpesvirus 5, 192 h. The method, boiled down:
(§3)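 HFF (1 × 10^5/well) infected with GCV-sensitive or GCV-resistant clinical isolates at MOI 0.01. After 1 h, inoculum replaced by methyl cellulose overlay with DMEM, 3% FCS and compound dilutions in duplicate. Incubation 8 days at 37°C, then crystal violet staining and plaque counting by microscope. EC50 derived relative to untreated cells.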

Data set [6] has as its system Human betaherpesvirus 5. In words: Antiviral activity against ganciclovir-sensitive HCMV infected in HFF assessed as cleavage of viral DNA concatemer at 10 uM measured after 72 hrs postinfection by […]. In kind it is functional, organism-based. The method, boiled down: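 HFF (1 × 10^6) infected with a GCV-sensitive clinical isolate at MOI 1 and treated with 10 μM compound. DNA was isolated 72 h p.i. and run by pulsed-field electrophoresis on 1% low-melting agarose (15–110 s pulses, 150 V, 27 h). Unit-length versus concatemeric DNA was viewed by ethidium bromide staining. Mock- and AD169-infected cells served as controls.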

The test system of data set [7] is Human betaherpesvirus 5. In words: Antiviral activity against ganciclovir-resistant HCMV infected in HFF assessed as reduction in viral plaque formation after 8 days by microscopy. Conditions: Human betaherpesvirus 5, 192 h. In kind it is functional, organism-based. Summed up: as §3
In data set [8] the test system is Human betaherpesvirus 5. In words: Antiviral activity against ganciclovir-resistant HCMV infected in HFF assessed as formation of viral capsid type A at 10 uM measured after 72 hrs postinfection by electron microscopy. In kind it is functional. The method, boiled down:
as §1

Data set [9] deals with Human betaherpesvirus 5. In words: Antiviral activity against HCMV AD169 infected in HFF assessed as viral plaque formation at 5 uM after 8 days by microscopy relative to control. In kind it is functional. Summed up:
(§4)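 Plaque reduction with compound at a single concentration of 5 μM. After infection, plaques were counted under a microscope, and inhibition was expressed relative to untreated infected cells.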

Data set [10] deals with Human betaherpesvirus 5. In words: Antiviral activity against ganciclovir-resistant HCMV infected in HFF assessed as formation of viral capsid type B at 10 uM measured after 72 hrs postinfection by electron microscopy. In kind it is functional. The method, boiled down: as §1
The next data set concerns Human alphaherpesvirus 3. In words: Antiviral activity against VZV OKA infected in HFF assessed as viral plaque formation at 5 uM after 8 days by microscopy relative to control. It is filed as functional. Summed up: as §4
Data set [11] concerns Human betaherpesvirus 5. In words: Antiviral activity against ganciclovir-resistant HCMV infected in HFF assessed as formation of viral capsid type C at 10 uM measured after 72 hrs postinfection by electron microscopy. In kind it is functional. The method, boiled down:
as §1

Data set [12] can be described thus: Cytotoxicity against HFF after 8 days by XTT assay. It is filed as cell-based. The following applies: human, HFF cells. Summed up:
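XTT proliferation assay: HFF seeded at 5 × 10^4/well were exposed to a range of drug concentrations for 8 days at 37°C. XTT labeling mixture was then added for 4 h, and absorbance was read at 492 nm (reference 650 nm). CC50 was derived.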

Data set [13] deals with Murid betaherpesvirus 1 (mouse cytomegalovirus). In words: Antiviral activity against MCMV Smith infected in NIH 3T3 assessed as viral plaque formation at 5 uM after 8 days by microscopy relative to control.
Data set [14] deals with Human betaherpesvirus 5. In words: Antiviral activity against ganciclovir-resistant HCMV infected in HFF assessed as cleavage of viral DNA concatemer at 10 uM measured after 72 hrs postinfection by […]. In kind it is functional, organism-based.
The nature of data set [15]: Selectivity index, ratio of CC50 for HFF to EC50 for ganciclovir-sensitive HCMV infected in HFF.
Data set [16] deals with Human betaherpesvirus 5. In words: Antiviral activity against ganciclovir-sensitive HCMV infected in HFF assessed as formation of viral capsid type C at 10 uM measured after 72 hrs postinfection by electron microscopy. In kind it is functional. Summed up: as §1
In data set [17] the test system is Human betaherpesvirus 5. In words: Antiviral activity against ganciclovir-sensitive HCMV infected in HFF assessed as formation of viral capsid type B at 10 uM measured after 72 hrs postinfection by electron microscopy. In kind it is functional. The method, boiled down: as §1
Data set [18] relates to Human betaherpesvirus 5. In words: Antiviral activity against ganciclovir-resistant HCMV infected in HFF assessed as cleavage of viral DNA concatemer at 30 uM measured after 72 hrs postinfection by […]. It is filed as functional, organism-based.
Another data set concerns Human alphaherpesvirus 1. In words: Antiviral activity against Herpes simplex virus 1 KOS infected in HFF assessed as viral plaque formation at 5 uM after 8 days by microscopy relative to control. It is filed as functional. The method, boiled down: as §4
The test system of data set [19] is Human betaherpesvirus 5. In words: Antiviral activity against ganciclovir-sensitive HCMV infected in HFF assessed as cleavage of viral DNA concatemer at 30 uM measured after 72 hrs postinfection by […]. It is filed as functional, organism-based. The method, boiled down:
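HFF (1 × 10^6) infected with a GCV-sensitive clinical isolate at MOI 1 in the presence of 30 μM compound. DNA was harvested at 72 h p.i. and separated by PFGE in 1% low-melting agarose (15–110 s, 150 V, 27 h). Cleavage into unit-length genomes was judged after ethidium bromide staining.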

Broadly, the CC50 is the concentration giving 50% cytotoxicity. Higher therefore signals lower toxicity to the cells. One may read the EC50 as the midpoint of the concentration-response curve. Regarding `CC(=O)OC[C@H]1O[C@@H](n2c(Cl)nc3c(Cl)c(Cl)c(Cl)cc32)[C@H](OC(C)=O)[C@@H]1OC(C)=O`, the Activity in the data set on Human betaherpesvirus 5 [1] came out at 10.5%; in the data set with Human betaherpesvirus 5 [8], 8.6%; in the data set on Human betaherpesvirus 5 [9], 0.25%; with Human betaherpesvirus 5 [10], 61.5%; in the data set on Human alphaherpesvirus 3 it was 31.1%; in the data set on Human betaherpesvirus 5 [11], 29.9%. Also, the Activity amounted to 68.3% in [13], 13.3% in the data set with Human betaherpesvirus 5 [16] and 76.4% in the data set on Human betaherpesvirus 5 [17]. Moreover, the CC50 at 192 h in [2] is 39.6 µM; in data set [3], 19.2 µM; in [12], 66.7 µM. The Ratio CC50/EC50 is 445 in data set [4] and 202 in [15]. For the same compound, the concentration giving a half-maximal response (EC50) in the data set on Human betaherpesvirus 5 [5] was 340 nM; in the data set with Human betaherpesvirus 5 [7], 150 nM. In addition, the result in the data set with Human betaherpesvirus 5 [6] and in the data set with Human betaherpesvirus 5 [14] was Active.

Consider `CC(=O)OC[C@H]1O[C@@H](n2c(Br)nc3c(Cl)c(Cl)c(Cl)cc32)[C@H](OC(C)=O)[C@@H]1OC(C)=O`, for which the Activity in the data set on Human betaherpesvirus 5 [1] worked out at 10.7%; in the data set on Human betaherpesvirus 5 [8] it was 15.3%; in the data set with Human betaherpesvirus 5 [9], 0.42%; in the data set with Human betaherpesvirus 5 [10], 60.7%; in the data set on Human alphaherpesvirus 3, 26.1%; with Human betaherpesvirus 5 [11] it was 24%. In addition, the Activity in data set [13] amounted to 70.8%; with Human alphaherpesvirus 1 it was 76.6%; in the data set with Human betaherpesvirus 5 [16] it was 28.8%; in the data set on Human betaherpesvirus 5 [17] it was 60.5%. In addition, the CC50 at 192 h in data set [2] was 15.1 µM; in data set [3], 14.5 µM; in [12] it was 27.9 µM. Further, the Ratio CC50/EC50 in [4] was determined as 55.8; in [15], 121. Also, the figures for the EC50 in the data set with Human betaherpesvirus 5 [5] and in the data set with Human betaherpesvirus 5 [7] were 330 nM and 500 nM, respectively. Further, the result in the data set with Human betaherpesvirus 5 [18] and in the data set with Human betaherpesvirus 5 [19] was Active.

As for `OC[C@H]1O[C@@H](n2c(Br)nc3cc(Cl)c(Cl)cc32)[C@H](O)[C@@H]1O`, the Activity is 13.6% with Human betaherpesvirus 5 [1]; 13.8% with Human betaherpesvirus 5 [8]; 0.34% with Human betaherpesvirus 5 [9]; 55% in the data set on Human betaherpesvirus 5 [10]; 31.6% in the data set on Human alphaherpesvirus 3; 31.2% in the data set with Human betaherpesvirus 5 [11]. The Activity was determined as 41.6% in [13], 46.6% with Human alphaherpesvirus 1, 21.4% in the data set on Human betaherpesvirus 5 [16] and 67.2% in the data set on Human betaherpesvirus 5 [17]. Moreover, the CC50 at 192 h is 88.1 µM in [2], 136 µM in data set [3] and 314 µM in data set [12]. The Ratio CC50/EC50 was 667 in data set [4] and 896 in data set [15]. Also, the results for the EC50 in the data set on Human betaherpesvirus 5 [5] and in the data set with Human betaherpesvirus 5 [7] were 350 nM and 470 nM, respectively.
